{"source": "paper PMC11995693", "about": "(Journal of medicinal chemistry, 2025)", "key": {"[1]": {"system": "Poly(I:C) + IFNγ stimulated NHEK cells", "assay": "Poly", "type": "cell-based, human", "settings": "for inhibition of IFNγ-inducible chemokines (CXCL9, CXCL10, CXCL11): 30–100 μM", "outline": "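Primary human epidermal keratinocytes were seeded and incubated overnight at 37 °C. They were stimulated with Poly(I:C) (50 μg/mL) plus IFNγ (5 ng/mL), with or without test compound at 1, 10, 30 or 100 μM, for 8 h. RNA was isolated, and TaqMan RT-PCR gave fold changes in IL-6, IFNβ, IL-1β, CXCL9, CXCL10 and CXCL11 expression.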"}, "[2]": {"system": "NHEKs", "assay": "Screening of TLR3 and IL-6 mRNA expression in NHEKs", "type": "cell-based, human"}, "[3]": {"assay": "Oral pharmacokinetics in mice", "type": "in vivo, C57BL6 mice", "settings": "100 mg/kg equivalent"}, "[4]": {"assay": "Preliminary toxicity profile of P13, systemic administration", "type": "in vivo", "settings": "two doses, systemic administration (Figure S2, Table S1)"}, "[5]": {"system": "C57BL/6 mice", "settings": "cited from earlier work; for hair growth: topical application"}, "[6]": {"assay": "PAMPA-GIT permeability", "type": "in vitro ADME", "outline": "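Stirred PAMPA sandwich with the acceptor-side filter coated in GIT-0 lipid. Donor held test or reference compound at 10 μM in pH 7.4 buffer with 0.2% DMSO, against pH 7.4 sink buffer. Incubated 4 h at room temperature. Donor and acceptor were sampled and quantified by LC-MS/MS. Effective permeability (Pe, cm/s) was calculated from filter area × 70% porosity, phase volumes, incubation and steady-state time, and donor concentrations, with membrane retention factor.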"}, "[7]": {"assay": "Chemical stability in pH buffers", "type": "physicochemical"}}, "note": "Entries after “also recorded” stand apart in the source; their conditions may differ. Like-named read-outs stand apart in the source and are kept apart here."}
{"molecule": "C=C(CC(=O)OC)C(=O)OCOC(=O)OC(C)C", "note": "[Compound P13, 1-(((Isopropoxycarbonyl)oxy)methyl) 4-Methyl 2-Methylenesuccinate]", "values": [{"measurement": "inhibition of IL-6, in words", "setting": "[1]; 1–100 μM, 8 h", "result": "significant, dose-dependent inhibition"}, {"measurement": "inhibition of IFNγ-inducible chemokines (CXCL9, CXCL10, CXCL11)", "setting": "[1]; 8 h", "result": "over 50%"}, {"measurement": "inhibition of mRNA expression of TLR3 and IL-6", "setting": "[2]; Figure S1", "result": "> 90", "unit": "%"}, {"measurement": "intact prodrug in plasma", "setting": "[3]", "result": "undetectable"}, {"measurement": "hematological changes and weight loss", "setting": "[4]", "result": "No hematological changes or weight loss"}, {"measurement": "skin concentrations", "setting": "[5]; topical administration", "result": "considerable skin concentrations"}, {"measurement": "hair growth", "setting": "[5]", "result": "significantly promoted hair growth"}, {"measurement": "hair growth", "setting": "[5]; listed as SCD-153", "result": "significant increase in hair growth"}]}
{"molecule": "C=C(CC(=O)OC)C(=O)O", "note": "[Compound 4-MI, 4-methyl itaconate]", "values": [{"measurement": "effect on TLR3 and IL-6 mRNA / cytokine production, in words", "setting": "[2]; Figure S1", "result": "neither 4-MI nor 1A affected the mRNA expression; also recorded: failed to inhibit cytokine production"}, {"measurement": "efficacy in vivo in the alopecia areata model", "setting": "[5]; compared at equimolar doses", "result": "ineffective"}, {"measurement": "permeability in PAMPA, in words", "setting": "[6]", "result": "poor permeability"}]}
{"molecule": "C=C(CC(=O)OCOC(=O)OC(C)C)C(=O)OCOC(=O)OC(C)C", "note": "[Compound P2, Bis(((isopropoxycarbonyl)oxy)methyl) 2-Methylenesuccinate]", "values": [{"measurement": "inhibition of IFNβ, in words", "setting": "[1]; 1–100 μM, 8 h", "result": "dose dependent inhibition"}, {"measurement": "inhibition of IL-6, in words", "setting": "[1]; 1–100 μM, 8 h", "result": "significant, dose-dependent inhibition"}, {"measurement": "inhibition of IFNγ-inducible chemokines (CXCL9, CXCL10, CXCL11)", "setting": "[1]; 8 h", "result": "over 50%"}, {"measurement": "inhibition of mRNA expression of TLR3 and IL-6", "setting": "[2]; Figure S1", "result": "> 90", "unit": "%"}, {"measurement": "intact prodrug in plasma", "setting": "[3]", "result": "not detectable"}]}
{"molecule": "C=C(CC(=O)OCc1oc(=O)oc1C)C(=O)O", "note": "[Compound P6, 4-((5-Methyl-2-oxo-1,3-dioxol-4-yl)methoxy)-2-methylene-4-oxobutanoic Acid]", "values": [{"measurement": "chemical stability at pH 7.4, in words", "setting": "[7]", "result": "complete instability"}]}
{"molecule": "C=C(CC(=O)OCOC(=O)C(C)(C)C)C(=O)O", "note": "[Compound P4, 2-Methylene-4-oxo-4-((pivaloyloxy)methoxy)butanoic Acid]", "values": [{"measurement": "chemical stability at pH 7.4, in words", "setting": "[7]", "result": "complete instability"}]}
{"molecule": "C=C(CC(=O)OCOC(=O)OC(C)C)C(=O)OC", "note": "[Compound P9, 4-(((Isopropoxycarbonyl)oxy)methyl) 1-Methyl 2-Methylenesuccinate]", "values": [{"measurement": "effect on IL-1β, in words", "setting": "[1]; 100 μM", "result": "showed effects at 100 μM"}]}
{"molecule": "C=C(CC(=O)OCOC(=O)OC(C)C)C(=O)O", "note": "[Compound P5, 4-(((Isopropoxycarbonyl)oxy)methoxy)-2-methylene-4-oxobutanoic Acid]", "values": [{"measurement": "chemical stability at pH 7.4, in words", "setting": "[7]", "result": "complete instability"}]}
{"molecule": "C=C(CC(=O)OCCCOCCCCCCCCCCCCCCCC)C(=O)O", "note": "[Compound P7, 4-(3-(Hexadecyloxy)-propoxy)-2-methylene-4-oxobutanoic Acid]", "values": [{"measurement": "permeation index (Pe)", "setting": "[6]", "result": 3.21, "unit": "×10⁻⁶ cm/s"}]}
{"molecule": "C=C(CC(=O)O)C(=O)O", "note": "[IA, Itaconic acid]", "values": [{"measurement": "effect on TLR3 and IL-6 mRNA / cytokine production, in words", "setting": "[2]; Figure S1", "result": "failed to inhibit cytokine production"}, {"measurement": "effect on TLR3 and IL-6 mRNA / cytokine production, in words", "setting": "[2]; Figure S1, listed as 1A", "result": "neither 4-MI nor 1A affected the mRNA expression"}, {"measurement": "permeability in PAMPA, in words", "setting": "[6]", "result": "poor permeability"}]}
